The source of these data is ChEMBL document CHEMBL4627246, “Pyroglutamide-Based P2X7 Receptor Antagonists Targeting Inflammatory Bowel Disease” (J Med Chem, 2020).

The source made the active and inactive calls. No cut-off for these calls is given here.

Data set [1] is described as follows: Drug metabolism in mouse measured after 40 mins. It counts as ADME. The conditions noted are these: read-out: Drug metabolism.
Data set [2] can be described thus: Metabolic stability in human hepatocytes. It counts as ADME, cell-based, Hepatocyte.
A short description of data set [3]: Metabolic stability in human liver microsomes assessed as half life at 0.2 mg/ml incubated for 60 mins by UPLC/MS-MS analysis. The class given is ADME, Microsome. (Microsomes from liver hold many membrane-bound enzymes, among them those of drug oxidation.)
A short description of data set [4]: Solubility of compound in saline at 1mg/ml. It counts as physicochemical. The note with it: buffer.
Data set [5] addresses T1, P2X purinoceptor 7 (Homo sapiens) (UniProt Q99572).
T1 sequence (whole entry): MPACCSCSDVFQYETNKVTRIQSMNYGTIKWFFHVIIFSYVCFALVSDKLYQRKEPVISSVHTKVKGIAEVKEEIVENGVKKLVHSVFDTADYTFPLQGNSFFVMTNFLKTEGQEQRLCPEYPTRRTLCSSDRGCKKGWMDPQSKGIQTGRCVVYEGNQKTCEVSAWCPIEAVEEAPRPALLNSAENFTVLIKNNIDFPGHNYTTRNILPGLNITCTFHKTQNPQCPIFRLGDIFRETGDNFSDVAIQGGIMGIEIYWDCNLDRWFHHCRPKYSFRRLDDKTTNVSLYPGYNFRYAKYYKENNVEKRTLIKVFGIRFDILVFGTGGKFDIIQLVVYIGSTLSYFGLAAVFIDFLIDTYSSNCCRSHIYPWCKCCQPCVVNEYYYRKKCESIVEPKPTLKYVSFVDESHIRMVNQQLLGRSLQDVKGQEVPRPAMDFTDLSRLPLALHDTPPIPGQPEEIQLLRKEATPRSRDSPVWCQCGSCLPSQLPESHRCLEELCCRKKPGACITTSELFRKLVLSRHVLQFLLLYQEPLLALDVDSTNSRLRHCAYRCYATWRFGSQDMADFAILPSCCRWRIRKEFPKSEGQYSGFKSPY
Briefly: Antagonist activity at P2X7R in human THP1 cells assessed as inhibition of LPS and BzATP-induced mature form of IL-1beta expression in cells supernatant at 10^-6 mol/L pretreated with compound followed by LPS/BzATP addition and measured after 2 to 6 hrs by Western blot analysis. The class given is cell-based. The conditions noted are these: THP-1. (A western blot detects proteins with antibodies after separation by electrophoresis.)

For another data set, the system named is HEK293. Briefly: Cytotoxicity against human HEK293 cells assessed as reduction in cell viability at 10^-5 mol/L incubated for 72 hrs. The class given is cell-based. The note with it: hek293, 72 h, 10 µM. The method in brief: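 Wild-type and P2RX7-transfected HEK293 cells exposed to compound for 72 hours; viability compared against untreated control.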

In data set [6] the target is T1, P2X purinoceptor 7 (Homo sapiens). The data set is described as follows: Antagonist activity at P2X7R in human THP1 cells assessed as inhibition of LPS and BzATP-induced cell death at 10^-6 mol/L pretreated with compound followed by LPS/BzATP addition and measured after 6 hrs by sytox green dye based flow cytometry. The note with it: THP-1. A general note: Flow cytometry measures light scatter and fluorescence of single cells or particles in a stream.

Data set [7] shares this target. Briefly: Antagonist activity at P2X7 receptor in human THP-1 cells assessed as inhibition of LPS and BzATP-induced IL-1beta production at 10^-6 mol/L pretreated with compound followed by LPS/BzATP addition and measured after 2 to 6 hrs by ELISA. It counts as cell-based. The note with it: TDE = time-dependent effect. Summed up:
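PMA (100nM)-differentiated THP-1 macrophages (RPMI 1640, 10% FCS), 10^6 cells, pretreated with antagonist at […], then challenged with LPS 10 μmol/L and BzATP 70 μmol/L at 37 °C, 5% CO2; IL1β measured by ELISA, including the 6 h point; mean ± SD, P<0.05 significant.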

The nature of data set [8]: Metabolic stability in human liver microsomes assessed as intrinsic clearance at 0.2 mg/ml incubated for 60 mins by UPLC/MS-MS analysis. The class given is ADME, Microsome. The note with it: read-out: CLH.
Data set [9] deals with T1, P2X purinoceptor 7 (Homo sapiens). The data set is described as follows: Antagonist activity at P2X7 receptor in human THP-1 cells assessed as inhibition of LPS and BzATP-induced IL-1beta production at 10^-5 mol/L pretreated with compound followed by LPS/BzATP addition and measured after 2 to 6 hrs by ELISA. The class given is cell-based. The method in brief:
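THP-1 monocytes grown in RPMI 1640 + 10% FCS, differentiated to macrophages with PMA (100nM); 10^6 cells pretreated with antagonist at 10^-5 mol/L, then exposed to LPS 10 μmol/L plus BzATP 70 μmol/L at 37 °C, 5% CO2; IL1β quantified by ELISA in samples at 2, 4 and 6 h; mean ± SD, significance P<0.05.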

Data set [10] shares this target. The data set is described as follows: Inhibition of human P2X7 expressed in human HEK293 cells assessed as reduction in BzATP-stimulated TO-PRO-3 incorporation at 10 uM preincubated with compound and TO-PRO-3 for 15 mins prior to BzATP addition and measured after 1 hr by Fluo-3AM dye based flow cytometry relative to control. The class given is cell-based. Summed up:
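HEK-293 cells overexpressing human P2RX7 loaded with Fluo-3 AM, then incubated with TO-PRO-3 (large pore uptake) and propidium iodide (viability) plus compound (10⁻⁵ M single point) for 15 min before BzATP 100 µM. After 1 h, flow cytometry; percentage of Fluo-3/TO-PRO-3 double-positive cells calculated. Mean of n ≥ 2 with positive control.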

The target of the next data set is T2, P2X purinoceptor 7 (Homo sapiens, UniProt Q99572).
T2 sequence (Q99572 whole entry): T1 sequence (whole entry)
The data set is described as follows: Displacement of [3H]-A804598 from human P2X7 expressed in human HEK293 cell membrane incubated for 1 hr by microplate scintillation counting method. The class given is cell membranes.

Data set [11] concerns the target T3, P2X purinoceptor 1 (Homo sapiens) (UniProt P51575).
T3 sequence (whole entry): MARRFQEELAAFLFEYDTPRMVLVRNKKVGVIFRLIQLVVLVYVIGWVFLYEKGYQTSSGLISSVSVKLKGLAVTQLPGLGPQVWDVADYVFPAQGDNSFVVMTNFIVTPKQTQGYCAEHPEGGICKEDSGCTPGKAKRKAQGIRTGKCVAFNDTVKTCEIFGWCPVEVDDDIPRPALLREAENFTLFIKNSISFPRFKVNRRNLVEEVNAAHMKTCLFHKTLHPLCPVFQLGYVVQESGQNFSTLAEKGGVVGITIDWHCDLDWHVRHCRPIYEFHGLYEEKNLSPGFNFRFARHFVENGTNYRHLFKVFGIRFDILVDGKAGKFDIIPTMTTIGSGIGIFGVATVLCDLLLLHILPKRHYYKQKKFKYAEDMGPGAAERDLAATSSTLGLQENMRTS
The data set is described as follows: Antagonist activity at P2X1 receptor in human platelet assessed as inhibition of thrombin-induced platelet aggregation at 10 '-5 to 10^-6 mol/L pretreated with compound and LPS/BzATP for 10 mins followed by thrombin addition and measured for 8 mins by aggregometry analysis. It counts as cell-based.

The target of data set [12] is T1, P2X purinoceptor 7 (Homo sapiens). The data set is described as follows: Antagonist activity at P2X7R in human THP1 cells assessed as inhibition of LPS and BzATP-induced ROS production at 10^-5 mol/L pretreated with compound followed by LPS/BzATP addition and measured up to 5 hrs by kinetic chemiluminescence based fluorometric analysis. The class given is cell-based. The note with it: THP-1. The method in brief:
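PMA-differentiated THP-1 macrophages (10^5 cells) in RPMI 1640 + 10% FBS pretreated with antagonist at 10^-5 mol/L, then LPS 10 μmol/L plus BzATP 70 μmol/L at 37 °C, 5% CO2; horseradish peroxidase (50 μg/mL) and luminol (50 μM) mixture added, chemiluminescence read on a fluorometer; cell-free H2O2 serves as positive control.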

Broadly, the half-life is the time in which the quantity being followed falls by half. Broadly, the inhibition is the relative decrease from the control value, in per cent. What is called IC50 is the concentration at which inhibition is half-maximal. The Ki is the dissociation constant of the complex between target and ligand, obtained from inhibition or displacement. For the compound `O=C(NCc1ccc(Cl)cc1Cl)[C@@H]1CCC(=O)N1c1ccsc1`, the metabolised at 40 min in data set [1] is 99.9%. Moreover, in [2], the Stability result is recorded as “Unstable”. For the same compound, the half-life in [3] worked out at 2.5 min. Moreover, the solubility result in data set [4] was “Insoluble”. In addition, the inhibition entry in data set [5], in data set [9] and in data set [12] was “Active” throughout. Moreover, the Activity result in the data set on HEK293 was “Non-Toxic”. Moreover, the inhibition result in [6] is “inactive”. The inhibition entry in data set [7] is “Tde”; in [10], 78%. Besides, the microsomal CLint in [8] was determined as 762 µL/min/mg. Further, the IC50 at P2X purinoceptor 7 came out at 1250 nM. At P2X purinoceptor 7, this compound had a Ki of 256 nM. In addition, the outcome in data set [11] was inactive.
Consider `O=C(NCc1ccc(Cl)cc1Cl)[C@@H]1CCC(=O)N1c1cccs1`, for which the metabolised at 40 min in data set [1] came out at 100%. Moreover, in [2], the Stability entry is “Unstable”. Besides, the half-life in data set [3] was 1.5 min. In data set [4], the solubility entry is on record as “Insoluble”. Also, the inhibition entry in [5], in data set [9] and in data set [12] was “Active” throughout. For the same compound, in the data set with HEK293, the Activity result is recorded as “Non-Toxic”. Also, the inhibition entry in data set [6] is “inactive”. The inhibition entry in data set [7] was “Tde”; in [10] it was 98%. Also, the microsomal CLint in data set [8] turned out to be 1070 µL/min/mg. This compound had an IC50 on P2X purinoceptor 7 of 720 nM. The Ki on P2X purinoceptor 7 came out at 147 nM. Besides, in data set [11], the result was inactive.
